MIN6 prolif – inducers of beta-cell replication in MIN6 cells; MIN6 cells proliferation, ATPlite luminescence, 48 h; cells starved in 0.2% serum; 100% = growth in 10% serum; proliferation, % at 10 µM; 330,000 tested, 0.29% active; AID 2380;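 active = compounds whose signal lies at least 3.5 SD above the mean of all wells on their plate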;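 note: 0% = DMSO-treated cells in low-serum medium and 100% = 10% serum control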
Calb FLC – C. albicans growth modulation with fluconazole; 300,000 tested, 0.57% active; growth inhibition, % (test concentration not listed); C. albicans CaCi-2 + fluconazole, Alamar Blue growth, 48 h;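 active = growth inhibition above about 58% in most replicates, limit read from the data, passing the limit was not always enough; inconclusive = exactly half the replicates above a set limit; inactive = most replicates below a set limit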;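 note: all wells also contain fluconazole at 8 µg/ml as a sub-toxic cotreatment; 0% = median of DMSO wells and 100% = median of geldanamycin control wells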
SR-BI DiI inh – inhibitors of mouse SR-BI mediated HDL lipid uptake. inhibition, % at 12.5 µM. Q61009. ldlA[mSR-BI] CHO cells, DiI-HDL uptake fluorescence, 3 h. 320,000 tested, 0.96% active;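 active = mean replicate inhibition of at least 70% and a set share of replicates each scoring 70 or more; inconclusive = meets just one of the two criteria; inactive = fails both criteria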;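 note: 0% = median of neutral control wells and 100% = median of positive control wells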
SR-BI uptake up – SR-BI HDL lipid transfer activation; AID 504775; CHO ldlA[mSR-BI] cells, DiI-HDL uptake fluorescence, 3 h; 100 = double the neutral-control signal; activation, % at 12.5 µM; 320,000 tested, 0.096% active;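 active = mean replicate activation of at least 60% and every replicate at or above 60%; inconclusive = mean or all-replicate condition met, but not both; inactive = mean below 60% and not all replicates reaching 60%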;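 note: 0% = median plate neutral-control signal and 100% = twice that signal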
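system = CHO ldlA[mSR-BI] cells, LDL receptor-null, SR-BI overexpressing | medium = Ham's F12 with 0.5% BSA, HEPES 25 mM, pH 7.4 | probe or stimulus = DiI-HDL 10 µg/mL | compound dosing = single-point compound dose | incubation = compound exposure 3 h, 37 °C | technique = DiI fluorescence, bottom read | read-out = cell-associated DiI fluorescence as measure of HDL uptake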
m5-HT2A agonist – activates the mouse 5-HT2A serotonin receptor; CHO-K1 mHTR2A beta-arrestin complementation, luminescence; percent of 30 µM serotonin response; activation, % at 7.6 µM; 360,000 tested, 0.66% active;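 active = activation above a run cutoff, the mean activation of all tested compounds plus 3 SD, cut at about 14% in these data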;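 note: 0% = plate median of compound wells and 100% = 30 µM serotonin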
Target sequence (P35363 whole entry, looked up): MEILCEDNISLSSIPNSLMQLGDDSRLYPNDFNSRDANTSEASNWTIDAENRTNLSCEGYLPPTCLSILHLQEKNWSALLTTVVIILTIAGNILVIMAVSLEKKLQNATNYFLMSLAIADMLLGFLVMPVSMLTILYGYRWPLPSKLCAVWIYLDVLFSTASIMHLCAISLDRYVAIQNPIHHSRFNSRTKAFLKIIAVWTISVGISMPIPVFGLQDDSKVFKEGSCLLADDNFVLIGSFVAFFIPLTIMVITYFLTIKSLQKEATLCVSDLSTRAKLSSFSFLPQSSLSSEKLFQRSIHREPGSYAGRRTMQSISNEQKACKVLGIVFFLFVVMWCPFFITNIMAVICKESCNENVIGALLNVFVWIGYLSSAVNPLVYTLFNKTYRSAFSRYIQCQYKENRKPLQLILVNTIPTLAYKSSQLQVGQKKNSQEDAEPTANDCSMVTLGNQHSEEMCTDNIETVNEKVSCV
Insulin prom up – MIN6 insulin promoter up-regulation. MIN6 insulin promoter-GFP reporter, high-content imaging; hits give high values. z-score at 5 µM. 190,000 tested, 0.3% active. AID 1625;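 active = z-score above 3 at 5 µM with at least 500 cells counted in the well; inconclusive = wells under 500 cells, flagged as cytotoxic or low count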
* marks the source's active call; other numbers are inactive results; u = inconclusive; x = not tested or not shown. Only some compounds are listed: those with a hit (about 2.4% of all), similar ones and a draw of the others.

SMILES	MIN6 prolif	Calb FLC	SR-BI DiI inh	SR-BI uptake up	m5-HT2A agonist	Insulin prom up
CSc1sc(C(=O)NN)c2c1C1(CCC2)SCCS1	0.1	6.4	107.3*	-107.3	-6.2	-0.25
COc1ccc(C(=O)NCc2ccncc2)cc1S(=O)(=O)NCc1ccc(Cl)cc1	0.9	x	4.7	-4.7	-8.9	x
O=C(CN1CCN(c2cccc(C(F)(F)F)c2)CC1)N(C1CCCC1)C1CCS(=O)(=O)C1 (configuration not stated)	-1.9	x	31.4	-31.4	1.6	x
CC(C)C[C@H](NC(=O)N1CCn2c1nc1ccccc12)C(=O)N[C@H](Cc1ccccc1)C(=O)O	-2.1	3.4	1.7	-1.7	1.6	x
CS(=O)(=O)N1CCC2CC1c1cc(-c3ccccc3)ccc12 (configuration not stated)	x	x	3.9	-3.9	0.4	x
O=C(O)CCc1cc(I)c(Oc2ccc(O)c(I)c2)c(I)c1	x	x	x	x	x	-0.49
CCn1c(=NC(=O)c2cccc(N3C(=O)CCC3=O)c2)sc2c(OC)ccc(OC)c21	3.2	2.8	90.7*	-90.7	-0.3	-0.47
O=C(Cc1ccccc1[N+](=O)[O-])NCC(=O)c1ccc2c(c1)OCO2	x	x	-37.4	37.4	8.0	x
CSc1cccc(NC(=O)c2ccccn2)c1	-0.5	9.5	x	x	x	-0.04
Cc1ccc(C(=O)OCn2ncc(Cl)c(Cl)c2=O)cc1	-6.1	113.6*	-5.5	5.5	-3.8	u
O=C(Nc1ccc(N2CCN(Cc3ccccc3Cl)CC2)cc1)c1cccnc1	0.9	10.3	7.8	-7.8	-2.3	x
Cc1cnc(C(=O)N2CCCC(N3CCN(c4ccccc4C)CC3)C2)cn1 (configuration not stated)	-0.2	-1.5	-7.3	7.3	1.2	x
C/C(=N/NC(=O)c1cccs1)c1c(C)[nH]n(-c2nc3ccccc3s2)c1=O	-6.1	u	106.7*	-106.7	2.2	x
COc1ccccc1CCNS(=O)(=O)CCNC(=O)c1ccc2c(c1)OCO2	-1.7	-3.5	-36.5	36.5	0.3	x
CCN(CC)C(=O)/C(=C/c1cn(S(=O)(=O)N(C)C)c2ccccc12)NC(=O)c1ccc(OC)cc1	-4.6	1.4	87.9*	-87.9	2.0	-0.71
CC1CC[C@@]2(OC1)O[C@H]1CC3[C@@H]4C[C@@H](O)[C@@]5(O)C[C@@H](O)[C@H](O)C[C@]5(C)[C@H]4CC[C@]3(C)[C@H]1[C@@H]2C (some centres not stated)	2.9	-1.7	-68.8	68.8*	-4.8	x
O=C(NNc1cccc(Cl)c1)c1cccnc1Cl	-2.2	33.1*	-15.7	15.7	-2.9	-0.31
COc1ccc(-n2nc(C(=O)NCC(=O)NC3CCCCC3)c3ccccc3c2=O)cc1	0.0	19.8	x	x	-4.8	x
COc1ccc(CCn2c(C)cc3c(c2=O)C(c2ccc4c(c2)OCO4)C(C#N)=C(N)O3)cc1OC (configuration not stated)	7.5	108.7*	9.2	-9.2	-3.7	-2.17
COc1cccc(S(=O)(=O)NCc2ccc(C(=O)Nc3ccc(Cl)c(Cl)c3)cc2)c1	-2.4	-4.6	58.8	-58.8	-5.0	3.13*
COC(=O)COc1ccc(/C=C2/SC(=O)N(CC(=O)N3CCCC3)C2=O)cc1Br	-2.1	13.0	-7.6	7.6	2.2	0.28
O=C(Cc1ccc([N+](=O)[O-])cc1)N/N=C/c1ccc([N+](=O)[O-])o1	-1.7	5.8	16.1	-16.1	-4.1	-0.79
CCOC(=O)c1sc(NC(=O)c2cccc(S(=O)(=O)N3CCc4ccccc43)c2)c(C#N)c1C	-6.5	-2.0	75.5*	-75.5	0.4	-1.74
COC(=O)[C@@]12C[C@@H](CC(=O)NCCc3ccccc3OC)C(=O)N(Cc3cccc4ccccc34)C1=CCC(C)(C)C2	x	x	x	x	1.2	x
CC(C)(C)NC(=O)C(c1c[nH]c2ccccc12)N(C(=O)Cn1nnc(-c2ccc(Cl)cc2)n1)c1ccccc1F (configuration not stated)	0.0	0.3	3.0	-3.0	1.0	0.26
SMILES	MIN6 prolif	Calb FLC	SR-BI DiI inh	SR-BI uptake up	m5-HT2A agonist	Insulin prom up
CCCOc1cccc(-c2cc(C(=O)NNC(=S)NCC)c3ccccc3n2)c1	-5.2	83.7*	52.7	-52.7	1.2	-0.59
CC(/C=N/NC(=O)c1ccncc1)=C\c1ccc(C(C)C)cc1	-1.2	0.8	24.8	-24.8	5.8	3.19*
COc1cccc2sc(Nc3nc(-c4ccncc4)cs3)nc12	-0.5	38.3	79.9*	-79.9	-3.8	-0.83
COc1ccc(CNC(=O)CCc2ccc(S(=O)(=O)N3CCCCCC3)cc2)cc1OC	4.9	x	2.9	-2.9	1.4	x
CCC(CC)CN1CCC(CN2C(=S)NC[C@@H]2CC(C)C)CC1	x	x	-1.7	1.7	-6.2	x
CCc1nc(SCc2ccc(OCC(C)C)cc2)n[nH]1	-4.6	-18.1	-0.5	0.5	0.0	x
CCOc1nc(C)nc(NC(=O)NS(=O)(=O)c2ccccc2Cl)n1	-2.0	-1.4	-61.2	61.2*	3.6	0.8
COc1ccc(-c2c(C(=O)c3ccc(Br)cc3)[nH]c(N)c2C(=O)c2ccccc2)cc1OC	x	x	x	x	3.3	x

Compound activity deposited in PubChem by several laboratories.
